ChEMBL document CHEMBL1687700, “Discovery of an Orally Efficacious Imidazo[5,1-f][1,2,4]triazine Dual Inhibitor of IGF-1R and IR” (ACS Med Chem Lett, 2010)

Columns and labels:
[1] = Permeability of the compound by PAMPA assay at pH 5.0; format: ADME; conditions: read-out: permeability
Procedure, shortened: (§1)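 Parallel artificial membrane permeability assay run at pH 5.0 and pH 7.4; permeability reported in nm/s.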

[2] = Permeability of the compound by PAMPA assay at pH 7.4; format: ADME; conditions: read-out: permeability; procedure, shortened: as §1
[3] = Clearance in CD-1 mouse at 5 mg/kg, iv administered as single dose; format: ADME, organism-based; design: dose 5 mg/kg, route intravenous; conditions: in vivo
[4] = Volume of distribution at steady state in CD-1 mouse at 5 mg/kg, iv administered as single dose; format: ADME, organism-based; design: dose 5 mg/kg, route intravenous; conditions: in vivo, read-out: Vdss
[5] = Cmax in CD-1 mouse plasma at 25 mg/kg, po administered as single dose; format: ADME, organism-based; design: dose 25 mg/kg, route oral
[6] = Oral bioavailability in CD-1 mouse at 25 mg/kg, po administered as single dose; format: ADME, organism-based; conditions: CD-1, mouse, in vivo

Papp [1] [×10⁻⁶ cm/s]	Papp [2] [×10⁻⁶ cm/s]	clearance [3] [mL/min/kg]	Vd [4] [L/kg]	Cmax [5] [nM]	bioavailability [6] [%]	Compound
20.4	105	7	1.2	3100	18	Nc1ncnn2c1c(-c1ccc3ccc(-c4ccccc4)nc3c1F)nc2[C@H]1C[C@@H](N2CCN(C=O)CC2)C1
14.5	67.2	21	4.9	1900	27	CN1CCN([C@H]2C[C@@H](c3nc(-c4ccc5ccc(-c6ccccc6)nc5c4F)c4c(N)ncnn43)C2)CC1
